{"source": "ChEMBL document CHEMBL4387704", "about": "“Design, synthesis and biological evaluation of novel isoindolinone derivatives as potent histone deacetylase inhibitors” (Eur J Med Chem, 2019)", "key": {"[1]": {"assay": "AUC (0 to infinity) in Sprague-Dawley rat at 1 mg/kg, iv by LC-MS/MS analysis", "format": "ADME, organism-based", "parameters": "dose 1 mg/kg, route intravenous, time infinity", "conditions": "in vivo", "how_it_was_run": "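Male SD rats, 199-214 g, three per route. Single iv dose of 1 mg/kg or oral dose of 10 mg/kg. About 200 μL blood drawn from the jugular vein into heparinized tubes at set times, then spun to plasma. 30 μL plasma precipitated with CH3CN containing verapamil and glibenclamide as internal standards. Plasma drug level measured by LC-MS/MS.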"}, "U-251": {"test_system": "U-251", "assay": "Growth inhibition of human U251 cells assessed as cell growth inhibition at 10 uM incubated for 48 hrs by sulforhodamine B assay", "format": "functional", "conditions": "U-251, 48 h, read-out: GI"}, "LOX IMVI": {"test_system": "LOX IMVI", "assay": "Growth inhibition of human LOXIMVI cells assessed as cell growth inhibition at 10 uM incubated for 48 hrs by sulforhodamine B assay", "format": "functional", "conditions": "read-out: GI"}, "SN12C": {"test_system": "SN12C", "assay": "Growth inhibition of human SN12C cells assessed as cell growth inhibition at 10 uM incubated for 48 hrs by sulforhodamine B assay", "format": "functional", "conditions": "read-out: GI"}, "[2]": {"molecular_target": "Histone deacetylase 5 (Homo sapiens) (UniProt Q9UQL6)", "sequence (Q9UQL6 whole entry, canonical isoform)": "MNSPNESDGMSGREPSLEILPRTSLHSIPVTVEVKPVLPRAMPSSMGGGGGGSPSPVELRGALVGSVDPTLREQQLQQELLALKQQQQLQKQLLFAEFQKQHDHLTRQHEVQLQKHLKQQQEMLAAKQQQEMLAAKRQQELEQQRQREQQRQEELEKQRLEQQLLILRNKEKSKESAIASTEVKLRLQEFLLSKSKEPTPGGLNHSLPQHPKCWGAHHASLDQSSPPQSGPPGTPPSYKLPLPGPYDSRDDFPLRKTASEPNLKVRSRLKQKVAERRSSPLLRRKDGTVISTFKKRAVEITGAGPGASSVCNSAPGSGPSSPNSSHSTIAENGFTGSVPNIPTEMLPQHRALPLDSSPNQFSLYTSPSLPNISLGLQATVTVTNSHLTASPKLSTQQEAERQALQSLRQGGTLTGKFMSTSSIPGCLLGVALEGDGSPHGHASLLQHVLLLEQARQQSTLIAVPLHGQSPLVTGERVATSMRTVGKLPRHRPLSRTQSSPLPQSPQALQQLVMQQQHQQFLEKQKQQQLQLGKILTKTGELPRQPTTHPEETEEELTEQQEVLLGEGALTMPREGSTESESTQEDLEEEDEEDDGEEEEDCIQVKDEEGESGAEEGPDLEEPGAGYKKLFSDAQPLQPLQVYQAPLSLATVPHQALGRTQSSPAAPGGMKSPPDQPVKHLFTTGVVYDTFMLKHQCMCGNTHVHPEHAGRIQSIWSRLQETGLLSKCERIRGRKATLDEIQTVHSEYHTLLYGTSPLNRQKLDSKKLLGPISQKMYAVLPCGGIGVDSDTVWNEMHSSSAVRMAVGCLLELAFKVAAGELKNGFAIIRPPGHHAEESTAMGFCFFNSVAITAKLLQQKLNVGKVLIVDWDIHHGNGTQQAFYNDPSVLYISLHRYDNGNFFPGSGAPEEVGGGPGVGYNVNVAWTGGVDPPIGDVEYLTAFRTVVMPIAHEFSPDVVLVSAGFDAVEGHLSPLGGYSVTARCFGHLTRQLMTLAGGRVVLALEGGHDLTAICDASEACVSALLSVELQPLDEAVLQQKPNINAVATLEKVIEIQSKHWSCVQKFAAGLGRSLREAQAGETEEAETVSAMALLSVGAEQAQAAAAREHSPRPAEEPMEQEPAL", "assay": "Inhibition of HDAC5 (unknown origin) using Fluor de Lys substrate by fluorescence assay relative to control", "how_it_was_run": "(§1)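 Recombinant HDAC isoform assays run by a contract lab. Compounds in DMSO, 10-dose IC50 mode, 3-fold serial dilution from 50 μM. Duplicate runs; IC50 from curve fitting.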"}, "OVCAR-8": {"test_system": "OVCAR-8", "assay": "Growth inhibition of human OVCAR8 cells assessed as cell growth inhibition at 10 uM incubated for 48 hrs by sulforhodamine B assay", "format": "functional", "conditions": "OVCAR-8, 48 h, read-out: GI"}, "NCI-H322M": {"test_system": "NCI-H322M", "assay": "Growth inhibition of human NCI-H322M assessed as cell growth inhibition at 10 uM incubated for 48 hrs by sulforhodamine B assay", "format": "functional", "conditions": "read-out: GI"}, "SK-MEL-28": {"test_system": "SK-MEL-28", "assay": "Growth inhibition of human SK-MEL-28 cells assessed as cell growth inhibition at 10 uM incubated for 48 hrs by sulforhodamine B assay", "format": "functional", "conditions": "SK-MEL-28, 48 h, read-out: GI"}, "MCF7 [3]": {"test_system": "MCF7", "assay": "Antiproliferative activity against human MCF7 assessed as reduction in cell viability measured after 72 hrs using alamar blue based fluorescence method", "format": "functional", "conditions": "MCF7, 72 h", "how_it_was_run": "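HCT116 and MCF-7 grown in McCoy's 5A with 10% FBS and penicillin/streptomycin at 37 °C, 5% CO2. Cells plated in 96-well format and exposed to drug for 72 h. Alamar blue (1 mM solution) added, incubated 5–6 h, fluorescence read at 530/590 nm.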"}, "HT-29": {"test_system": "HT-29", "assay": "Growth inhibition of human HT-29 cells assessed as cell growth inhibition at 10 uM incubated for 48 hrs by sulforhodamine B assay", "format": "functional", "conditions": "HT-29, 48 h, read-out: GI"}, "MCF7 [4]": {"test_system": "MCF7", "assay": "Potency index, ratio of IC50 of chidamide to IC50 of test compound against human MCF7 cells", "format": "functional"}, "OVCAR-5": {"test_system": "OVCAR-5", "assay": "Growth inhibition of human OVCAR5 cells assessed as cell growth inhibition at 10 uM incubated for 48 hrs by sulforhodamine B assay", "format": "functional", "conditions": "OVCAR-5, 48 h, read-out: GI"}, "DU-145": {"test_system": "DU-145", "assay": "Growth inhibition of human DU145 cells assessed as cell growth inhibition at 10 uM incubated for 48 hrs by sulforhodamine B assay", "format": "functional", "conditions": "DU-145, 48 h, read-out: GI"}, "NCI-H23": {"test_system": "NCI-H23", "assay": "Growth inhibition of human NCI-H23 cells assessed as cell growth inhibition at 10 uM incubated for 48 hrs by sulforhodamine B assay", "format": "functional", "conditions": "NCI-H23, 48 h, read-out: GI"}, "NCI-H226": {"test_system": "NCI-H226", "assay": "Growth inhibition of human NCI-H226 assessed as cell growth inhibition at 10 uM incubated for 48 hrs by sulforhodamine B assay", "format": "functional", "conditions": "NCI-H226, 48 h, read-out: GI"}, "UO-31": {"test_system": "UO-31", "assay": "Growth inhibition of human UO31 cells assessed as cell growth inhibition at 10 uM incubated for 48 hrs by sulforhodamine B assay", "format": "functional", "conditions": "UO-31, 48 h, read-out: GI"}, "Histone deacetylase 8": {"molecular_target": "Histone deacetylase 8 (Homo sapiens, UniProt Q9BY41)", "sequence (Q9BY41 whole entry)": "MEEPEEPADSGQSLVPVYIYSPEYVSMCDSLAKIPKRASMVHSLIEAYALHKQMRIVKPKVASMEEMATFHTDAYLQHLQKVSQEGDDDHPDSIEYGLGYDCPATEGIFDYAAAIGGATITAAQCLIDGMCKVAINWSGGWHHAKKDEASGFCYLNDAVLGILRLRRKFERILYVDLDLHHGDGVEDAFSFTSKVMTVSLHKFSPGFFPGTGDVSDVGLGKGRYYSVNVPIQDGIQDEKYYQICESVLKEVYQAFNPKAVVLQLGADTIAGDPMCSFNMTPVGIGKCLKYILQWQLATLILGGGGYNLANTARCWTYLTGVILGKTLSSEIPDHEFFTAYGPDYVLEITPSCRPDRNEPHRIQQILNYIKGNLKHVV", "assay": "Inhibition of HDAC8 (unknown origin) using Fluor de Lys substrate by fluorescence assay relative to control", "how_it_was_run": "as §1"}, "SK-MEL-2": {"test_system": "SK-MEL-2", "assay": "Growth inhibition of human SK-MEL-2 cells assessed as cell growth inhibition at 10 uM incubated for 48 hrs by sulforhodamine B assay", "format": "functional", "conditions": "SK-MEL-2, 48 h, read-out: GI"}, "[5]": {"assay": "Metabolic stability in rat liver microsomes assessed as half life at 1 uM preincubated for 10 mins followed by NADPH addition measured upto 60 mins by LC-MS/MS analysis", "format": "ADME, Microsome", "how_it_was_run": "(§2)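 Liver microsomes from male SD rat, dog or human at 0.5 mg/mL in 100 mM potassium phosphate pH 7.4 with 1 μM compound. Prewarmed 37 °C 10 min, started with 1 mM NADPH. Stopped at 0, 5, 10, 20, 40, 60 min with cold methanol containing glibenclamide internal standard; supernatant by LC–MS/MS; T1/2 and CLint derived.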"}, "786-0": {"test_system": "786-0", "assay": "Growth inhibition of human 786-0 cells assessed as cell growth inhibition at 10 uM incubated for 48 hrs by sulforhodamine B assay", "format": "functional", "conditions": "786-0, 48 h, read-out: GI"}, "[6]": {"molecular_target": "Polyamine deacetylase HDAC10 (Homo sapiens, UniProt Q969S8)", "sequence (Q969S8 whole entry)": "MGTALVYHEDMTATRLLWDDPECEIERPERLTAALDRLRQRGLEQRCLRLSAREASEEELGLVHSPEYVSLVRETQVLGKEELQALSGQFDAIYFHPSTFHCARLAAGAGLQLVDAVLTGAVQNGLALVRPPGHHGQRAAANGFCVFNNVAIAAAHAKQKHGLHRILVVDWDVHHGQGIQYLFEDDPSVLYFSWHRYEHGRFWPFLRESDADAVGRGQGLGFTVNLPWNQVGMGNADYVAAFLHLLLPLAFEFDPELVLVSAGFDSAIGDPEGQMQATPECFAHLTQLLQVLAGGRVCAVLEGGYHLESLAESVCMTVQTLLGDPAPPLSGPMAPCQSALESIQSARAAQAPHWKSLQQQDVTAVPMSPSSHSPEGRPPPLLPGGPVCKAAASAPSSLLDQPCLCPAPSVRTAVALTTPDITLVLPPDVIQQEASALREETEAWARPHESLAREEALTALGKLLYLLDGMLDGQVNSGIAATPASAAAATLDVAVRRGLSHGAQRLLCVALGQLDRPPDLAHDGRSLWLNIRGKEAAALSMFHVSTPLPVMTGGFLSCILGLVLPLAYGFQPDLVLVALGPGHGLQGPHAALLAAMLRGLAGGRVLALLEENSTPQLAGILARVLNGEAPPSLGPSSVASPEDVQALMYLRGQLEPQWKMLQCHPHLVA", "assay": "Inhibition of HDAC10 (unknown origin) using Fluor de Lys substrate by fluorescence assay relative to control", "how_it_was_run": "as §1"}, "K562": {"test_system": "K562", "assay": "Antiproliferative activity against human K562 assessed as reduction in cell viability measured after 72 hrs using alamar blue based fluorescence method", "format": "functional", "conditions": "K562, 72 h", "how_it_was_run": "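Leukemia lines grown in IMDM with penicillin/streptomycin, HL-60 with 20% FBS and K562 with 10% FBS, at 37 °C, 5% CO2. Cells in 96-well plates exposed to drug for 72 h. Alamar blue (1 mM solution) added for 5–6 h, fluorescence read at 530/590 nm.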"}, "[7]": {"assay": "Metabolic stability in human liver microsomes assessed as half life at 1 uM preincubated for 10 mins followed by NADPH addition measured upto 60 mins by LC-MS/MS analysis", "format": "ADME, Microsome", "how_it_was_run": "as §2"}, "[8]": {"assay": "Metabolic stability in dog liver microsomes assessed as internal clearance at 1 uM preincubated for 10 mins followed by NADPH addition measured upto 60 mins by LC-MS/MS analysis", "format": "ADME, Canis lupus familiaris, Microsome", "conditions": "read-out: CLH", "how_it_was_run": "as §2"}, "HCC 2998": {"test_system": "HCC 2998", "assay": "Growth inhibition of human HCC2998 cells assessed as cell growth inhibition at 10 uM incubated for 48 hrs by sulforhodamine B assay", "format": "functional", "conditions": "HCC 2998, 48 h, read-out: GI"}, "[9]": {"molecular_target": "Histone deacetylase 4 (Homo sapiens) (UniProt P56524)", "sequence (P56524 whole entry)": "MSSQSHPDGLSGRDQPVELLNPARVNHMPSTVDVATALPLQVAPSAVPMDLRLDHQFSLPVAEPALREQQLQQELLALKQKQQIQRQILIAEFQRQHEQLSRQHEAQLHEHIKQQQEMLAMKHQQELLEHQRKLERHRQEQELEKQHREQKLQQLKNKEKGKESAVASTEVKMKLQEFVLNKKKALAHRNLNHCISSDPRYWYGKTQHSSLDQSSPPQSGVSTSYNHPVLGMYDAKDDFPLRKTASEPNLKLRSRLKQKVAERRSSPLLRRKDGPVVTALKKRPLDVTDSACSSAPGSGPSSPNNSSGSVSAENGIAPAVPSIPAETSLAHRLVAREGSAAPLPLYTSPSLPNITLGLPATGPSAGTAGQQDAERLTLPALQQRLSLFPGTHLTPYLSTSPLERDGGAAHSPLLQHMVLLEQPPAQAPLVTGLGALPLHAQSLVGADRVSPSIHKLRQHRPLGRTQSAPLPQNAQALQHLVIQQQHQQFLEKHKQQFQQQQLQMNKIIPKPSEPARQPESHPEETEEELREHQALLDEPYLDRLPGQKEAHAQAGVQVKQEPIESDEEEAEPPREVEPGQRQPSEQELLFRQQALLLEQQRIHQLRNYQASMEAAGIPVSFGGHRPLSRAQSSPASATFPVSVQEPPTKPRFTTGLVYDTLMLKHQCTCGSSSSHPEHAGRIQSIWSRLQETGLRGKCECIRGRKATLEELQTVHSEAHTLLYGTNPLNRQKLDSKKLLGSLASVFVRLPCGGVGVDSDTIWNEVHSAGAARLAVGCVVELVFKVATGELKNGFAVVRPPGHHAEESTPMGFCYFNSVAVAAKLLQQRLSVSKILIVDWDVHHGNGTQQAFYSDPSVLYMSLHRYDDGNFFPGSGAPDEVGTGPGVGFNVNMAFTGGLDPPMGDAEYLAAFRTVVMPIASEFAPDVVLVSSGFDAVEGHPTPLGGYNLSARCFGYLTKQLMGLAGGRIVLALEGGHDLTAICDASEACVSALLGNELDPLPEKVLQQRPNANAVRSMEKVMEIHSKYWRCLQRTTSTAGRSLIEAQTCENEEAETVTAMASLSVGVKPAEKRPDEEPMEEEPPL", "assay": "Inhibition of HDAC4 (unknown origin) using Fluor de Lys substrate by fluorescence assay relative to control", "how_it_was_run": "as §1"}, "TK-10": {"test_system": "TK-10", "assay": "Growth inhibition of human TK10 cells assessed as cell growth inhibition at 10 uM incubated for 48 hrs by sulforhodamine B assay", "format": "functional", "conditions": "TK-10, 48 h, read-out: GI"}, "MDA-MB-435": {"test_system": "MDA-MB-435", "assay": "Growth inhibition of human MDA-MB-435 cells assessed as cell growth inhibition at 10 uM incubated for 48 hrs by sulforhodamine B assay", "format": "functional", "conditions": "MDA-MB-435, 48 h, read-out: GI"}}, "note": "Active and inactive are the calls of the source. The rule behind the calls is not given here."}
{"smiles": "Nc1cc(F)ccc1NC(=O)c1ccc(CNC(=O)/C=C2\\NC(=O)c3ccccc32)cc1", "values": [{"measurement": "AUC(0-inf)", "setting": "[1]", "value": 784, "unit": "ng·h/mL"}, {"measurement": "inhibition of growth at 10 µM", "setting": "U-251", "value": 35.9, "unit": "%"}, {"measurement": "inhibition of growth at 10 µM", "setting": "LOX IMVI", "value": 15.7, "unit": "%"}, {"measurement": "inhibition of growth at 10 µM", "setting": "SN12C", "value": 30.8, "unit": "%"}, {"measurement": "inhibition", "setting": "[2]", "value": "inactive"}, {"measurement": "inhibition of growth at 10 µM", "setting": "OVCAR-8", "value": 55.9, "unit": "%"}, {"measurement": "inhibition of growth at 10 µM", "setting": "NCI-H322M", "value": 14.2, "unit": "%"}, {"measurement": "inhibition of growth at 10 µM", "setting": "SK-MEL-28", "value": 33.8, "unit": "%"}, {"measurement": "IC50", "setting": "MCF7 [3]", "value": 14600, "unit": "nM"}, {"measurement": "inhibition of growth at 10 µM", "setting": "HT-29", "value": 40.4, "unit": "%"}, {"measurement": "Ratio IC50", "setting": "MCF7 [4]", "value": 2}, {"measurement": "inhibition of growth at 10 µM", "setting": "OVCAR-5", "value": 36.4, "unit": "%"}, {"measurement": "inhibition of growth at 10 µM", "setting": "DU-145", "value": 13, "unit": "%"}, {"measurement": "inhibition of growth at 10 µM", "setting": "NCI-H23", "value": 26.5, "unit": "%"}, {"measurement": "inhibition of growth at 10 µM", "setting": "NCI-H226", "value": 30.2, "unit": "%"}, {"measurement": "inhibition of growth at 10 µM", "setting": "UO-31", "value": 50.1, "unit": "%"}, {"measurement": "IC50", "setting": "Histone deacetylase 8", "value": 1080, "unit": "nM"}, {"measurement": "inhibition of growth at 10 µM", "setting": "SK-MEL-2", "value": 52, "unit": "%"}, {"measurement": "half-life at 1 µM", "setting": "[5]", "value": 2.02, "unit": "h"}, {"measurement": "inhibition of growth at 10 µM", "setting": "786-0", "value": 7.02, "unit": "%"}, {"measurement": "IC50", "setting": "[6]", "value": 950, "unit": "nM"}, {"measurement": "IC50", "setting": "K562", "value": 193, "unit": "nM"}, {"measurement": "half-life at 1 µM", "setting": "[7]", "value": 4.87, "unit": "h"}, {"measurement": "microsomal CLint at 1 µM", "setting": "[8]", "value": 6.92, "unit": "µL/min/mg"}, {"measurement": "inhibition of growth at 10 µM", "setting": "HCC 2998", "value": 20.4, "unit": "%"}, {"measurement": "inhibition", "setting": "[9]", "value": "inactive"}, {"measurement": "inhibition of growth at 10 µM", "setting": "TK-10", "value": 72.3, "unit": "%"}, {"measurement": "inhibition of growth at 10 µM", "setting": "MDA-MB-435", "value": 28.8, "unit": "%"}]}
